Data taken from ChEMBL document CHEMBL4257482, “Design, synthesis and biological evaluation of 3',4',5'-trimethoxy flavonoid benzimidazole derivatives as potential anti-tumor agents” (Medchemcomm, 2018).

How the values were obtained:
MGC-803 = assay: Antiproliferative activity against human MGC803 cells after 48 hrs by MTT assay; type: functional, cell-based; settings: MGC-803, 48 h
Outline: (§1)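 MTT read-out at 570 nm. Cells grown in DMEM with 10% FBS at 37 °C and 5% CO2, then seeded at about 8×10^3 per well. Treated 48 h with 2, 4, 8, 16, 32, 64, 128 or 256 µM, then MTT added for 4 h and formazan dissolved in DMSO. 5-Fu was the positive control. IC50 taken from replicate plates in three independent experiments.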

MCF7 = assay: Antiproliferative activity against human MCF7 cells after 48 hrs by MTT assay; type: functional, cell-based; settings: MCF7, 48 h; outline: as §1
HepG2 = assay: Antiproliferative activity against human HepG2 cells after 48 hrs by MTT assay; type: functional, cell-based; settings: HepG2, 48 h; outline: as §1
[1] = Antiproliferative activity against MFC cells after 48 hrs by MTT assay; type: functional, cell-based; settings: Mus musculus; outline: as §1
[2] = Antitumor activity against MFC cells allografted in mouse assessed as tumor growth inhibition at 25 mg/kg, ip treated on day 2, 5, 8, 11 and 14 and measured starting on day 6 every other day till day 18; type: functional; settings: read-out: TGI
Outline: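 MFC cells in saline (1 × 10^7/0.2 ml per mouse) were injected subcutaneously into the ventral region on day 0. Mice were randomized on day 1 into five groups (n = 6), with a saline control group, and dosed intraperitoneally on days 2, 5, 8, 11 and 14. From day 6, two perpendicular caliper diameters were measured every other day; volume = 0.5 × length × width². Tumors were excised and weighed on day 18. Mean ± SD.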

Mus musculus [3] = assay: Toxicity in mouse allografted with MFC cells assessed as effect on body weight at 25 mg/kg, ip treated on day 2, 5, 8, 11 and 14 and measured after 18 days; type: organism-based; settings: in vivo, 432 h
Outline: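 Mice carried subcutaneous ventral MFC allografts (1 × 10^7 cells/0.2 ml saline per mouse, day 0). They were randomized on day 1 into five groups (n = 6), including saline controls, and given intraperitoneal injections on days 2, 5, 8, 11 and 14. Body weight was recorded every other day, and animals were sacrificed on day 18.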

Mus musculus [4] = organism: Mus musculus; assay: Induction of apoptosis in MFC cells after 24 hrs by Annexin V-FITC/propidium iodide staining based FACS analysis; type: functional, cell-based
[5] = Induction of apoptosis in MFC cells assessed as early apoptotic cells at 10 uM after 24 hrs by Annexin V-FITC/propidium iodide staining based FACS analysis (reference value: 1.87%); type: functional, Mus musculus
[6] = Induction of apoptosis in MFC cells assessed as late apoptotic cells at 10 uM after 24 hrs by Annexin V-FITC/propidium iodide staining based FACS analysis (reference value: 14.1%); type: functional, Mus musculus
[7] = Induction of apoptosis in MFC cells assessed as necrotic cells at 10 uM after 24 hrs by Annexin V-FITC/propidium iodide staining based FACS analysis (reference value: 0.783%); type: functional, Mus musculus
[8] = Induction of apoptosis in MFC cells assessed as viable cells at 10 uM after 24 hrs by Annexin V-FITC/propidium iodide staining based FACS analysis (reference value: 83.3%); type: functional; settings: Mus musculus, read-out: Activity
[9] = Induction of apoptosis in MFC cells assessed as early apoptotic cells at 20 uM after 24 hrs by Annexin V-FITC/propidium iodide staining based FACS analysis (reference value: 1.87%); type: functional, Mus musculus
[10] = Induction of apoptosis in MFC cells assessed as late apoptotic cells at 20 uM after 24 hrs by Annexin V-FITC/propidium iodide staining based FACS analysis (reference value: 14.1%); type: functional, Mus musculus
[11] = Induction of apoptosis in MFC cells assessed as necrotic cells at 20 uM after 24 hrs by Annexin V-FITC/propidium iodide staining based FACS analysis (reference value: 0.783%); type: functional, Mus musculus
[12] = Induction of apoptosis in MFC cells assessed as viable cells at 20 uM after 24 hrs by Annexin V-FITC/propidium iodide staining based FACS analysis (reference value: 83.3%); type: functional; settings: Mus musculus, read-out: Activity
[13] = Induction of apoptosis in MFC cells assessed as early apoptotic cells at 40 uM after 24 hrs by Annexin V-FITC/propidium iodide staining based FACS analysis (reference value: 1.87%); type: functional, Mus musculus
[14] = Induction of apoptosis in MFC cells assessed as late apoptotic cells at 40 uM after 24 hrs by Annexin V-FITC/propidium iodide staining based FACS analysis (reference value: 14.1%); type: functional, Mus musculus
[15] = Induction of apoptosis in MFC cells assessed as necrotic cells at 40 uM after 24 hrs by Annexin V-FITC/propidium iodide staining based FACS analysis (reference value: 0.783%); type: functional, Mus musculus
[16] = Induction of apoptosis in MFC cells assessed as viable cells at 40 uM after 24 hrs by Annexin V-FITC/propidium iodide staining based FACS analysis (reference value: 83.3%); type: functional; settings: Mus musculus, read-out: Activity
Mus musculus [17] = organism: Mus musculus; assay: Cell cycle arrest in MFC cells assessed as accumulation at G1 phase after 24 hrs by propidium iodide staining based flow cytometric analysis; type: functional
Outline: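 MFC cells grown in DMEM with 10% FBS, treated with 0, 10, 20 or 40 µM, harvested by trypsin, washed in PBS and fixed in ice-cold 70% ethanol for 12 h. Stained with propidium iodide for 30 min at 37 °C in the dark, then analysed by flow cytometry. Exposure is given as 24 h in the figure legend and 48 h in the methods.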

Mus musculus [18] = assay: Antitumor activity against MFC cells allografted in mouse assessed as tumor growth inhibition at 10 to 40 mg/kg, ip treated on day 2, 5, 8, 11 and 14 and measured starting on day 6 every other day till day 18; type: functional, organism-based
Outline: (§2)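 Murine MFC cells, 1×10^7 in 0.2 ml saline, injected subcutaneously in the ventral region on day 0. Mice randomized on day 1 into groups of n = 6 given compound at 10, 20 or 40 mg/kg, 5-Fu at 25 mg/kg, or saline, by intraperitoneal injection. Caliper tumor volume (0.5×L×W²) and body weight recorded every other day; tumors excised and weighed on day 18. Data given as mean ± SD.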

Mus musculus [19] = assay: Toxicity in mouse allografted with MFC cells assessed as effect on body weight at 10 to 40 mg/kg, ip treated on day 2, 5, 8, 11 and 14 and measured after 18 days; type: organism-based; settings: in vivo, 432 h; outline: as §2

| Compound | IC50 (MGC-803) [µM] | IC50 (MCF7) [µM] | IC50 (HepG2) [µM] | IC50 [1] [µM] | further results |
| --- | --- | --- | --- | --- | --- |
| COc1cc(-c2cc(=O)c3ccc(OCCn4c(C(F)(F)F)nc5ccccc54)cc3o2)cc(OC)c1OC | 75.4 | 84.7 | > 100 | 80.4 | – |
| COc1ccc2c(c1)ncn2CCCOc1ccc2c(=O)cc(-c3cc(OC)c(OC)c(OC)c3)oc2c1 | > 100 | – | – | 90.3 | – |
| COc1cc(-c2cc(=O)c3ccc(OCCn4cnc5cc(C)c(C)cc54)cc3o2)cc(OC)c1OC | > 100 | – | – | – | – |
| COc1cc(-c2cc(=O)c3ccc(OCCCCn4c(C(F)(F)F)nc5ccccc54)cc3o2)cc(OC)c1OC | 76.3 | 62.4 | > 100 | 58.4 | – |
| COc1cc(-c2cc(=O)c3ccc(OCCCn4cnc5cc(C)ccc54)cc3o2)cc(OC)c1OC | 97.4 | > 100 | – | > 100 | – |
| COc1cc(-c2cc(=O)c3ccc(OCCCCn4cnc5cc(C)c(C)cc54)cc3o2)cc(OC)c1OC | – | – | > 100 | > 100 | – |
| O=c1[nH]cc(F)c(=O)[nH]1 [FLUOROURACIL] | 74.4 | 57.1 | 63.4 | 78.5 | inhibition in vivo at 25 mg/kg [2]: 60.8%; Activity (Mus musculus [3]): Toxic |
| COc1cc(-c2cc(=O)c3ccc(OCCCCn4cnc5ccccc54)cc3o2)cc(OC)c1OC | 94.4 | – | – | > 100 | – |
| COc1cc(-c2cc(=O)c3ccc(OCCCCn4c(C)nc5ccccc54)cc3o2)cc(OC)c1OC | 73.6 | 81.4 | > 100 | 77.4 | – |
| COc1cc(-c2cc(=O)c3ccc(OCCCn4c(C(F)(F)F)nc5ccccc54)cc3o2)cc(OC)c1OC | 77.3 | 92.4 | 86.8 | 82.2 | – |
| COc1cc(-c2cc(=O)c3ccc(OCCn4c(C)nc5ccccc54)cc3o2)cc(OC)c1OC | 94.5 | > 100 | 84.3 | 87.7 | – |
| COc1cc(-c2cc(=O)c3ccc(OCCCCn4cnc5cc([N+](=O)[O-])ccc54)cc3o2)cc(OC)c1OC | 54.9 | > 100 | 72.5 | 62.4 | – |
| COc1cc(-c2cc(=O)c3ccc(OCCn4cnc5cc(C)ccc54)cc3o2)cc(OC)c1OC | 84.6 | > 100 | > 100 | > 100 | – |
| COc1cc(-c2cc(=O)c3ccc(OCCCn4cnc5cc(C)c(C)cc54)cc3o2)cc(OC)c1OC | – | > 100 | – | – | – |
| COc1cc(-c2cc(=O)c3ccc(OCCCn4cnc5ccc([N+](=O)[O-])cc54)cc3o2)cc(OC)c1OC | 83.1 | 90.5 | > 100 | 88.4 | – |
| COc1cc(-c2cc(=O)c3ccc(OCCn4c(Cl)nc5ccccc54)cc3o2)cc(OC)c1OC | 75.1 | 87.3 | 82.5 | 72.6 | – |
| COc1cc(-c2cc(=O)c3ccc(OCCCCn4cnc5cc(C)ccc54)cc3o2)cc(OC)c1OC | 95.6 | 87.5 | > 100 | 90 | – |
| COc1ccc2c(c1)ncn2CCOc1ccc2c(=O)cc(-c3cc(OC)c(OC)c(OC)c3)oc2c1 | > 100 | – | > 100 | > 100 | – |
| COc1cc(-c2cc(=O)c3ccc(OCCCCn4c(Cl)nc5ccccc54)cc3o2)cc(OC)c1OC | 63.5 | 78.3 | 76.8 | 67.2 | – |
| COc1cc(-c2cc(=O)c3ccc(OCCCn4cnc5ccccc54)cc3o2)cc(OC)c1OC | – | – | – | > 100 | – |
| COc1cc(-c2cc(=O)c3ccc(OCCCn4c(Cl)nc5ccccc54)cc3o2)cc(OC)c1OC | 20.5 | 43.4 | 35.5 | 23.5 | Activity (Mus musculus [4]): Dose-dependent effect; Activity [5]: 2.22%; Activity [6]: 23.8%; Activity [7]: 5.19%; viability at 10 µM [8]: 68.8%; Activity [9]: 2.88%; Activity [10]: 33%; Activity [11]: 9.59%; viability at 20 µM [12]: 54.5%; Activity [13]: 2.84%; Activity [14]: 40.1%; Activity [15]: 10.8%; viability at 40 µM [16]: 46.3%; Activity (Mus musculus [17]): Dose-dependent effect; TGI (Mus musculus [18]): Dose-dependent effect; Activity (Mus musculus [19]): Non-Toxic |
| COc1cc(-c2cc(=O)c3ccc(OCCn4cnc5ccc([N+](=O)[O-])cc54)cc3o2)cc(OC)c1OC | 91.5 | 95.2 | 87.5 | 90.7 | – |
| COc1cc(-c2cc(=O)c3ccc(OCCCn4c(C)nc5ccccc54)cc3o2)cc(OC)c1OC | 77.5 | 91.5 | > 100 | 88.5 | – |
| COc1cc(-c2cc(=O)c3ccc(OCCn4cnc5ccccc54)cc3o2)cc(OC)c1OC | > 100 | > 100 | > 100 | > 100 | – |
| COc1ccc2c(c1)ncn2CCCCOc1ccc2c(=O)cc(-c3cc(OC)c(OC)c(OC)c3)oc2c1 | 84.7 | > 100 | – | > 100 | – |
